Series [1] in a line: Cytotoxicity against mouse RAW264.7 cells assessed as cell viability at IC50 by MTT assay relative to control. Format: cell-based. As to conditions: read-out: Activity. A general note: Tetrazolium dyes change colour on reduction, which living cells bring about.
The nature of series [2]: Cytotoxicity against mouse J774A1 cells assessed as cell viability at IC50 by MTT assay relative to control. As to conditions: read-out: Activity. Format: cell-based, J774.A1.
Series [3] has as its system RAW264.7. As to the kind of experiment: Antiinflammatory activity in mouse RAW264.7 cells assessed as inhibition of LPS-induced TNF-alpha production at 20 ug/ml incubated for 1 hr prior to LPS challenge measured after 6 hrs by sandwich ELISA relative to control. The series is classed as functional. Put shortly:
(§1)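 Compounds were tested at 20 µg/mL on LPS-stimulated cells. TNF-α and IL-1β released into the medium were quantified with an ELISA kit following the kit protocol and expressed as % inhibition. Data are mean ± SD of three separate experiments, each run in triplicate.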
In general terms: ELISA stands for enzyme-linked immunosorbent assay.

Series [4] can be described thus: Antiinflammatory activity in mouse J774A1 cells assessed as inhibition of LPS-induced TNF-alpha production at 20 ug/ml incubated for 1 hr prior to LPS challenge measured after 6 hrs by sandwich ELISA relative to control. The series is classed as functional. As to conditions: J774.A1. Put shortly:
as §1

Series [5] deals with RAW264.7. Nature of the series: Antiinflammatory activity in mouse RAW264.7 cells assessed as inhibition of LPS-induced IL-1beta production at 20 ug/ml incubated for 1 hr prior to LPS challenge measured after 12 hrs by sandwich ELISA relative to control. Format: functional. The essentials: as §1
A short description of series [6]: Antiinflammatory activity in mouse J774A1 cells assessed as inhibition of LPS-induced IL-1beta production at 20 ug/ml incubated for 1 hr prior to LPS challenge measured after 12 hrs by sandwich ELISA relative to control. Format: functional. As to conditions: J774.A1. The essentials:
as §1

For series [7], the system named is RAW264.7. As to the kind of experiment: Antiinflammatory activity in mouse RAW264.7 cells assessed as inhibition of LPS-induced NO production incubated for 1 hr prior to LPS challenge measured after 24 hrs by Griess method. Format: functional, cell-based. Put shortly:
(§2)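 NO release was measured in LPS-stimulated macrophages, and IC50 values were derived from it. Data are mean ± SD of three separate experiments, each run in triplicate.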

Series [8] can be described thus: Antiinflammatory activity in mouse J774A1 cells assessed as inhibition of LPS-induced NO production incubated for 1 hr prior to LPS challenge measured after 24 hrs by Griess method. As to conditions: J774.A1. Format: functional, cell-based. The essentials: as §2
A general note: Griess reagent forms a coloured azo dye with nitrite.

SMILES strings stand for the structures.

As usually defined, the inhibition is the change of the read-out against control, counted positive when it falls. Usually IC50 stands for the midpoint of a concentration-inhibition curve.

As to `C=C(C)[C@@H]1CC[C@]2(C)CC[C@]3(C)[C@H](CC[C@@H]4[C@@]5(C)Cc6c([nH]c7ccc(Br)cc67)C(C)(C)[C@@H]5CC[C@]43C)[C@@H]12`, the viability amounted to 91.4% in series [1] and 90.8% in series [2]. In addition, the inhibition at 20 µg/mL turned out to be 39.2% with RAW264.7 [3], 31.5% in series [4], 19.7% in the series on RAW264.7 [5] and 16.2% in series [6]. Besides, the figures for the IC50 (in the series with RAW264.7 [7]; in series [8]) were 23.9 µM and 18.4 µM, respectively.
In the case of `C=C(C)[C@@H]1CC[C@]2(C)CC[C@]3(C)[C@H](CC[C@@H]4[C@@]5(C)Cc6c([nH]c7ccc(Cl)cc67)C(C)(C)[C@@H]5CC[C@]43C)[C@@H]12`, the viability is 93.3% in series [1] and 92.7% in series [2]. Further, the IC50 in the series on RAW264.7 [7] worked out at 35.6 µM; in series [8], 33.2 µM.
For `C=C(C)[C@@H]1CC[C@]2(C)CC[C@]3(C)[C@H](CC[C@@H]4[C@@]5(C)CC[C@H](OC(=O)CC(C)(C)C(=O)O)C(C)(C)[C@@H]5CC[C@]43C)[C@@H]12` the same measures were 87.6%, 83.6%, 39.2 µM and 42.6 µM.
For `C=C(C)[C@@H]1CC[C@]2(C)CC[C@]3(C)[C@H](CC[C@@H]4[C@@]5(C)CC[C@H](O)C(C)(C)[C@@H]5CC[C@]43C)[C@@H]12` [LUPEOL] the same measures were 87.3%, 88.3%, 37.3 µM and 34.5 µM.
In the same order, the values of `C=C(C)[C@@H]1CC[C@]2(C)CC[C@]3(C)[C@H](CC[C@@H]4[C@@]5(C)CC[C@H](OC(=O)CCC(=O)O)C(C)(C)[C@@H]5CC[C@]43C)[C@@H]12` are 91.3%, 90.1%, 39.2 µM and 39.3 µM.
`C=C(C=O)[C@@H]1CC[C@]2(C)CC[C@]3(C)[C@H](CC[C@@H]4[C@@]5(C)CC[C@H](O)C(C)(C)[C@@H]5CC[C@]43C)[C@@H]12`: the viability in series [1] came to 95.2%; in series [2], 92.1%. Moreover, the concentration for half-maximal inhibition (IC50) worked out at 42.9 µM in the series with RAW264.7 [7] and 37 µM in series [8].
In the same order, the values of `C=C(C)[C@@H]1CC[C@]2(C)CC[C@]3(C)[C@H](CC[C@@H]4[C@@]5(C)Cc6c([nH]c7ccc(F)cc67)C(C)(C)[C@@H]5CC[C@]43C)[C@@H]12` are 95.2%, 92.1%, 41.7 µM and 41.7 µM.
Consider `C=C(C)[C@@H]1CC[C@]2(C)CC[C@]3(C)[C@H](CC[C@@H]4[C@@]5(C)CC[C@H](OC(C)=O)C(C)(C)[C@@H]5CC[C@]43C)C12` (single isomer, unassigned) [LUPENYL ACETATE], for which the figures for the viability in series [1] and in series [2] were 80.3% and 83.5%, respectively. Besides, the IC50 came to 36.7 µM in the series on RAW264.7 [7] and 33.2 µM in series [8].
In the same order, the values of `C=C(C)[C@@H]1CC[C@]2(C)CC[C@]3(C)[C@H](CC[C@@H]4[C@@]5(C)Cc6c([nH]c7ccccc67)C(C)(C)[C@@H]5CC[C@]43C)[C@@H]12` are 91.8%, 90.3%, 31.7 µM and 31.7 µM.
For `C=C(C)[C@@H]1CC[C@]2(C)CC[C@]3(C)[C@H](CC[C@@H]4[C@@]5(C)CC[C@H](N(O)c6ccccc6)C(C)(C)[C@@H]5CC[C@]43C)[C@@H]12` the same measures were 79.3%, 82.5%, 48.7 µM and 47.7 µM.
As for `C=C(C)[C@@H]1CC[C@]2(C)CC[C@]3(C)[C@H](CC[C@@H]4[C@@]5(C)Cc6nccnc6C(C)(C)[C@@H]5CC[C@]43C)[C@@H]12`, the viability in series [1] came to 95.2%; in series [2], 93.3%. For the same compound, the IC50 (in the series on RAW264.7 [7]; in series [8]) was 32.4 µM throughout.
Consider `C=C(C)[C@@H]1CC[C@]2(C)CC[C@]3(C)[C@H](CC[C@@H]4[C@@]5(C)Cc6c([nH]c7ccc(I)cc67)C(C)(C)[C@@H]5CC[C@]43C)[C@@H]12`, for which the figures for the viability in series [1] and in series [2] were 95.2% and 93.3%, respectively. Further, the inhibition at 20 µg/mL in the series with RAW264.7 [3] was found to be 42.3%; in series [4] it was 37%; with RAW264.7 [5] it was 22.9%; in series [6], 17.3%. Also, the IC50 was 22.6 µM with RAW264.7 [7] and 25.2 µM in series [8].
Consider `C=C(C)[C@@H]1CC[C@]2(C)CC[C@]3(C)[C@H](CC[C@@H]4[C@@]5(C)Cc6c([nH]c7ccc(C)cc67)C(C)(C)[C@@H]5CC[C@]43C)[C@@H]12`, for which the figures for the viability in series [1] and in series [2] were 89.3% and 87%, respectively. Also, the IC50 with RAW264.7 [7] is 27.8 µM; in series [8], 28.6 µM.
In the same order, the values of `C=C(C)[C@@H]1CC[C@]2(C)CC[C@]3(C)[C@H](CC[C@@H]4[C@@]5(C)CCC(=O)C(C)(C)[C@@H]5CC[C@]43C)[C@@H]12` [LUPENONE] are 89.6%, 87.7%, 38.5 µM and 38.8 µM.
In the same order, the values of `C=C(C)[C@@H]1CC[C@]2(C)CC[C@]3(C)[C@H](CC[C@@H]4[C@@]5(C)CC/C(=N\O)C(C)(C)[C@@H]5CC[C@]43C)[C@@H]12` are 95.7%, 93.6%, 46 µM and 44.6 µM.
`C=C(C)[C@@H]1CC[C@]2(C)CC[C@]3(C)[C@H](CC[C@@H]4[C@@]5(C)Cc6c([nH]c7c(C)ccc(C)c67)C(C)(C)[C@@H]5CC[C@]43C)[C@@H]12`: the figures for the viability in series [1] and in series [2] were 93.2% and 91.5%, respectively. Further, the inhibition at 20 µg/mL in the series with RAW264.7 [3] turned out to be 32.8%; in series [4] it was 31.1%; in the series with RAW264.7 [5], 22.8%; in series [6], 17.2%. The IC50 in the series with RAW264.7 [7] turned out to be 25.9 µM; in series [8], 23.2 µM.
As to `C=C(C)[C@@H]1CC[C@]2(C)CC[C@]3(C)[C@H](CC[C@@H]4[C@@]5(C)Cc6c([nH]c7c(CC)cccc67)C(C)(C)[C@@H]5CC[C@]43C)[C@@H]12`, the viability in series [1] came to 91.5%; in series [2], 91.7%. Moreover, the inhibition at 20 µg/mL was 39.1% in the series on RAW264.7 [3], 29.4% in series [4], 11.4% with RAW264.7 [5] and 10.1% in series [6]. Moreover, the IC50 in the series with RAW264.7 [7] was 30.6 µM; in series [8] it was 28.6 µM.
As to `C=C(C)[C@@H]1CC[C@]2(C)CC[C@]3(C)[C@H](CC[C@@H]4[C@@]5(C)CCC(=S)C(C)(C)[C@@H]5CC[C@]43C)[C@@H]12`, the values for the viability in series [1] and in series [2] were 94.3% and 91.9%, respectively. Besides, the results for the IC50 (in the series with RAW264.7 [7]; in series [8]) were 36.2 µM and 36.3 µM, respectively.
Take `COc1cc(/C=C/C(=O)CC(=O)/C=C/c2ccc(O)c(OC)c2)ccc1O` [CURCUMIN]: the IC50 in the series with RAW264.7 [7] was 11 µM; in series [8], 18.5 µM.
In the same order, the values of `COC(=O)[C@@H](N)CCCNC(=N)N[N+](=O)[O-]` [L-NAME] are 69.2 µM and 73.2 µM.

Source of the values: ChEMBL document CHEMBL3352443, “Synthesis of new heterocyclic lupeol derivatives as nitric oxide and pro-inflammatory cytokine inhibitors” (Bioorg Med Chem Lett, 2014).
